Screening results: PubChem, several laboratories
The list is not random: actives were taken first. Their share in the collection is about 5.1%.
STAT3 inh-1 = IL-6 driven STAT3 reporter inhibitors, primary screen, U3A cells, luciferase, luminescence, MLSCN library. IL-6 STAT3-luciferase reporter; host cell line lacks STAT1. inhibition, % at 5.5 µM. actives 0.89% (n = 190,000);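 active means inhibition above the mean inhibition across all screened compounds plus 3 SD, cut at about 44% in these data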
NF-kB neuron act = activators of NF-kB expression in neurons, primary screen, cell-based, HTS; human neuronal cells, NF-kB reporter expression; hits give high values; fold change at 12.5 µM; actives 1.6% (n = 190,000); in the data active means fold change above about 3.3
STAT3 activator = IL-6 driven STAT3 reporter potentiators, primary screen, U3A cells, luciferase, luminescence, MLSCN library; activation (% of control), % at 5.6 µM; IL-6 STAT3-luciferase reporter; 100% = signal with IL-6 EC80 alone; actives 0.91% (n = 190,000);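 active means activation above the screen-wide mean of compound activation plus 3 SD, cut at about 130% in these data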
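Test system: STAT3-luciferase reporter U3A cells; Detection: reporter luminescence signal; Times: 1 h compound pre-exposure, 6 h IL-6 stimulation, 37 °C; Benchmarks: IL-6-only high control; Also added: IL-6 stimulus at 33 ng/mL final.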
STAT1 inh = STAT1 signaling inhibitors, primary screen, cell-based, HTS, luciferase reporter. inhibition, % at 5.5 µM. AID 920, 2007. actives 0.35% (n = 200,000). NIH 3T3 STAT1-luciferase reporter, IFN-gamma, luminescence;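 active means inhibition above a set limit, the mean inhibition across all tested compounds plus 3 SD, cut at about 34% in these data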
STAT1 activator = STAT1 signaling activators, primary screen, cell-based, HTS, luciferase reporter; NIH 3T3 STAT1-luciferase reporter, IFN-gamma, luminescence; 100% = IFN-gamma alone, no compound; activation (% of control), % at 5.5 µM; actives 2.6% (n = 200,000);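 active means activation above the screen-wide mean activation plus 3 SD, cut at about 130% in these data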
APP 5'UTR act = activators of APP 5'UTR luciferase reporter, primary screen, SH-SY5Y cells | SH-SY5Y APP 5'UTR luciferase reporter, luminescence; zero percent = DMSO vehicle wells | activation, % at 2 µM | actives 1% (n = 190,000) | AID 1276, 2008;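 active means activation above a set limit, based on mean plus 3 SD of controls, cut at about 140% in these data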
STAT3 inh-2 = STAT3 reporter inhibitors, retest of hits, confirmation, U3A cells, luciferase, luminescence; inhibition, % at 5.7 µM; shares compounds with STAT3 inh-1; AID 1265, 2008; actives 45% (n = 1,200); IL-6 STAT3 luciferase reporter; cell line lacks STAT1;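 active means inhibition above the hit cutoff computed for the primary STAT3 screen, cut at about 44% in these data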
NFkB inh STAT3ct = NF-kB reporter inhibitors in human cells, confirmation, counter-screen for STAT3 inhibitor project, cell-based, HEK293T, luciferase, TNF-alpha stimulus; shares compounds with STAT3 inh-1; TNF-alpha induced; inhibition, % at 5.7 µM; actives 36% (n = 1,200); AID 1308, 2008;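 active means inhibition above the mean of solvent-only control wells plus 3 SD, cutoff set per campaign, cut at about 13% in these data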
STAT1 inh STAT3c = STAT1 reporter inhibitors, IFN-gamma induced, confirmation, counter-screen for STAT3 inhibitor project, cell-based, NIH 3T3, luciferase luminescence. shares compounds with STAT3 inh-1. inhibition, % at 5.7 µM. NIH 3T3 STAT1-luciferase reporter. actives 27% (n = 1,200). AID 1317, 2008;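 active means inhibition above the mean plus 3 SD of solvent-only control wells, limit set per screening run, cut at about 16% in these data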
Numbers stand for hits; – = inactive; · = no result given.

SMILES	STAT3 inh-1	NF-kB neuron act	STAT3 activator	STAT1 inh	STAT1 activator	APP 5'UTR act	STAT3 inh-2	NFkB inh STAT3ct	STAT1 inh STAT3c
Cc1ccc(C(=O)Nc2ccc(Cl)cn2)cc1	56	6.6	–	–	–	172	–	–	–
O=C(NCc1ccco1)c1cc2ccc(O)cc2oc1=O	–	–	–	–	–	–	·	·	·
CC(=O)Nc1ccc2oc(-c3cc(F)c(F)cc3Cl)nc2c1	46	6.1	–	–	148	–	–	–	–
O=c1[nH]c(N2CCOCC2)nc2c1CCCC2	97	–	–	–	–	–	–	–	–
COc1ccc(C(=O)c2ccccc2)c2c(O)ccc(C(=O)c3ccccc3)c12	65	–	–	–	–	–	62	16	–
O=C(Nc1cccc(S(=O)(=O)Nc2ccc(Cl)cc2)c1)c1ccc(Cl)nc1	79	–	–	–	–	–	81	27	23
O=C(Nc1nnc(SCC(=O)N2CCCc3ccccc32)s1)c1cccc2ccccc12	–	–	–	–	–	–	·	·	·
Cc1cc(OCC(=O)Nc2ccncc2)ccc1Br	57	–	–	–	–	–	52	–	–
CN=C1S/C(=C\c2cc(C)n(-c3ccccc3F)c2C)C(=O)N1C	56	–	–	–	–	–	–	–	–
Clc1ccc2nc(-c3ccc(Br)s3)cn2c1	58	3.5	–	–	–	230	–	–	–
O=C(COc1ccc2ccccc2c1)Nc1cccc2cccnc12	–	–	–	–	–	–	·	·	·
Cc1cc(N=NC(=O)c2ccccc2)ccc1O	55	–	–	–	–	–	–	–	–
COc1ccccc1N1CCN(C(=O)CSc2nnc3n2C(C)(C)Cc2ccccc2-3)CC1	57	–	–	–	–	–	53	14	19
Cc1ccc(Cn2ncc3c(N4CCN(c5ccc(C)cc5)CC4)ncnc32)cc1	69	–	–	–	–	–	63	20	–
COc1ccc(-c2cc(C(=O)Nc3cc(C)n(Cc4ccc(Cl)cc4)n3)no2)cc1OC	74	–	–	–	–	–	71	29	–
COc1cccc(C(=O)O/N=C(\N)c2ccncc2)c1OC	–	–	–	–	–	–	·	·	·
CCCc1nc2oc3cc(OC)ccc3c(=O)c2c(=O)n1Cc1ccco1	–	–	–	–	–	–	·	·	·
COc1ccc(NCN2C(=O)CCC2=O)cc1	–	–	–	–	–	–	·	·	·
COc1ccc(CC(=O)Nc2cccc(-c3nnc(-c4cccc(C)c4)o3)c2)cc1OC	44	–	–	–	–	–	62	–	–
COc1ccc(OCC(=O)N/N=C2\CCc3ccccc32)cc1	–	–	–	–	–	–	·	·	·
C#CC(=O)N(c1ccc(OC)c(OC)c1)C(C(=O)NC1CCCC1)c1cccs1 (stereo not drawn)	108	–	–	36	–	–	89	19	32
O=C(NCc1cccnc1)c1ccc(-c2cc3ccccc3oc2=O)cc1	46	–	–	–	–	–	–	–	–
CN(C)CCCNC(=S)Nc1ccc(Oc2ccccc2)cc1	–	–	–	–	–	–	·	·	·
Cc1cc(C(=O)CN2C(=O)c3ccccc3S2(=O)=O)c(C)n1-c1ccccc1	59	–	–	–	–	–	78	16	58
